Assay results reported in PMC5788303 (Journal of medicinal chemistry, 2017).

Experiments:
[1] = In situ mouse brain perfusion; type: in vivo
In short: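 Adult male mice, 25 ± 5 g, anaesthetised with i.p. ketamine 120 mg/kg plus xylazine. Right external carotid ligated; right common carotid cannulated with a 100 IU/mL heparin-filled catheter. Perfused with 100 μM test compound at 37 °C and 2.5 mL/min for 60 s, then washed 2 s with 4 °C drug-free buffer. Brain level measured (detection limit 5 pmol/g).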

[2] = target: native KA receptors; experiment: Radioligand binding at native KA receptors; conditions: [3H]KA, rat synaptosomes
In short: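 Native kainate receptors in rat brain synaptosomes were labelled with [3H]KA, and displacement by the test compound was measured. IC50 and Ki values were derived from the binding data.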

[3] = target: native AMPA receptors; experiment: Radioligand binding at native AMPA receptors; conditions: read-out: AMPA IC50; [3H]AMPA, rat synaptosomes
In short: (§1)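 Native receptors in rat brain synaptosomes: AMPA labelled with [3H]AMPA, KA with [3H]KA, NMDA with [3H]CGP-39653. Recombinant homomeric rat GluK1-3 labelled with [3H]KA. IC50 and Ki values derived from displacement data.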

[4] = target: iGluRs; experiment: Binding affinity at iGluRs; set-up: species or system rat; conditions: native iGluRs and homomeric GluK1-3
In short: as §1

[5] = test system: Abcg2 (Bcrp); experiment: Transporter protein expression by SRM/MRM LC-MS/MS, Abcg2; type: cell-based, mouse; conditions: 10 μM, 48 h, HCC cell crude membrane fraction
[6] = test system: NMDA receptors in murine HCC cells; experiment: Calcium imaging of NMDA-induced Ca2+ transients in murine HCC cells; type: cell-based, mouse; conditions: 150 μM NMDA
[7] = target: GluN1/GluN2A (Rattus norvegicus, UniProt Q00959); experiment: Two-electrode voltage-clamp electrophysiology, Xenopus oocytes, GluN1/GluN2A; type: biochemical; conditions: 100 μM glycine and 10 μM Glu
GluN1/GluN2A, sequence (Q00959 23-1464, other chains not shown): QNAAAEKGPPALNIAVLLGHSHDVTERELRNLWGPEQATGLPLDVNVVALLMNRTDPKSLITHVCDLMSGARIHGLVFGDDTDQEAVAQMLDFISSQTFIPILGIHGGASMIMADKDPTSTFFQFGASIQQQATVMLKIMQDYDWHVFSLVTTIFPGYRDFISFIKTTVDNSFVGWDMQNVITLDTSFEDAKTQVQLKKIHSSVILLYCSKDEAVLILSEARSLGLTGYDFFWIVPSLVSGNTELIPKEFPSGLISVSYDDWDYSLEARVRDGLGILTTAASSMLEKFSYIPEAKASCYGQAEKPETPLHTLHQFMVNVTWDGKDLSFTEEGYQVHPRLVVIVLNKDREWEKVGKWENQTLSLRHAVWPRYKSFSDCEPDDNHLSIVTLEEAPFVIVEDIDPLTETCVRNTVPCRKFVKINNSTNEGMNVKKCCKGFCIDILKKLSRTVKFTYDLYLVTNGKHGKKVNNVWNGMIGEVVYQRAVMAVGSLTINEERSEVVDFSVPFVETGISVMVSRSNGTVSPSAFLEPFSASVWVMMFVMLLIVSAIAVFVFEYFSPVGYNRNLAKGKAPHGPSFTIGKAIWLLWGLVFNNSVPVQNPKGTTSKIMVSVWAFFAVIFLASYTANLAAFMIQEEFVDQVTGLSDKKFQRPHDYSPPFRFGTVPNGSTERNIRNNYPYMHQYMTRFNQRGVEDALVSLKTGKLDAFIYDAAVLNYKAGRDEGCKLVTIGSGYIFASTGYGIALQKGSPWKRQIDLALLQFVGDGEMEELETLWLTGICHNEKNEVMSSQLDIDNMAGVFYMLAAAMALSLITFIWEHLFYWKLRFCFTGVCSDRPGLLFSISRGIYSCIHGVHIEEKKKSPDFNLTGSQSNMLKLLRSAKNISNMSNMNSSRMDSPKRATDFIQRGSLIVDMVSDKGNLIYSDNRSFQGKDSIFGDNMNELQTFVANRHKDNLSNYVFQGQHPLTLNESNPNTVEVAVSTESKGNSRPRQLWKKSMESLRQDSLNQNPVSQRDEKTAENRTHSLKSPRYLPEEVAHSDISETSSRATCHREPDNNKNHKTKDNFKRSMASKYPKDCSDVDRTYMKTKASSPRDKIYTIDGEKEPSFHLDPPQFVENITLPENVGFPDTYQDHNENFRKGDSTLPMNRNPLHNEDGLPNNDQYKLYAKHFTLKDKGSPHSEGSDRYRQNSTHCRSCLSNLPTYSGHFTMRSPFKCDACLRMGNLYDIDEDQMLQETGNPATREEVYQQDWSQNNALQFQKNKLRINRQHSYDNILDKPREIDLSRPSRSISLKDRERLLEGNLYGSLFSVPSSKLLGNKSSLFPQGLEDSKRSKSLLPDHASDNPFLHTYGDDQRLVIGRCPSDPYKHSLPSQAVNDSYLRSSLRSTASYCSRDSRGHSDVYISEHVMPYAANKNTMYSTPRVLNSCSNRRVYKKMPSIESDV
In short: (§2)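 Rat GluN1 and GluN2A-D cRNAs injected 1:2 into Xenopus oocytes, held at 18 °C in Barth's solution. Recorded at room temperature 2–6 days later in 90 mM NaCl, 1 mM KCl, 10 mM HEPES, 0.5 mM BaCl2, 0.01 mM EDTA (pH 7.4), −40 mV. Currents evoked by 100 μM glycine plus Glu: 10 μM (2A), 3 μM (2B, 2C), 1 μM (2D). Per-oocyte Hill fits, mean ± SEM.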

[8] = target: GluN1/GluN2C (Rattus norvegicus, UniProt Q00961); experiment: Two-electrode voltage-clamp electrophysiology, Xenopus oocytes, GluN1/GluN2C; type: biochemical; conditions: 100 μM glycine and 3 μM Glu
GluN1/GluN2C, sequence (Q00961 20-1237, other chains not shown): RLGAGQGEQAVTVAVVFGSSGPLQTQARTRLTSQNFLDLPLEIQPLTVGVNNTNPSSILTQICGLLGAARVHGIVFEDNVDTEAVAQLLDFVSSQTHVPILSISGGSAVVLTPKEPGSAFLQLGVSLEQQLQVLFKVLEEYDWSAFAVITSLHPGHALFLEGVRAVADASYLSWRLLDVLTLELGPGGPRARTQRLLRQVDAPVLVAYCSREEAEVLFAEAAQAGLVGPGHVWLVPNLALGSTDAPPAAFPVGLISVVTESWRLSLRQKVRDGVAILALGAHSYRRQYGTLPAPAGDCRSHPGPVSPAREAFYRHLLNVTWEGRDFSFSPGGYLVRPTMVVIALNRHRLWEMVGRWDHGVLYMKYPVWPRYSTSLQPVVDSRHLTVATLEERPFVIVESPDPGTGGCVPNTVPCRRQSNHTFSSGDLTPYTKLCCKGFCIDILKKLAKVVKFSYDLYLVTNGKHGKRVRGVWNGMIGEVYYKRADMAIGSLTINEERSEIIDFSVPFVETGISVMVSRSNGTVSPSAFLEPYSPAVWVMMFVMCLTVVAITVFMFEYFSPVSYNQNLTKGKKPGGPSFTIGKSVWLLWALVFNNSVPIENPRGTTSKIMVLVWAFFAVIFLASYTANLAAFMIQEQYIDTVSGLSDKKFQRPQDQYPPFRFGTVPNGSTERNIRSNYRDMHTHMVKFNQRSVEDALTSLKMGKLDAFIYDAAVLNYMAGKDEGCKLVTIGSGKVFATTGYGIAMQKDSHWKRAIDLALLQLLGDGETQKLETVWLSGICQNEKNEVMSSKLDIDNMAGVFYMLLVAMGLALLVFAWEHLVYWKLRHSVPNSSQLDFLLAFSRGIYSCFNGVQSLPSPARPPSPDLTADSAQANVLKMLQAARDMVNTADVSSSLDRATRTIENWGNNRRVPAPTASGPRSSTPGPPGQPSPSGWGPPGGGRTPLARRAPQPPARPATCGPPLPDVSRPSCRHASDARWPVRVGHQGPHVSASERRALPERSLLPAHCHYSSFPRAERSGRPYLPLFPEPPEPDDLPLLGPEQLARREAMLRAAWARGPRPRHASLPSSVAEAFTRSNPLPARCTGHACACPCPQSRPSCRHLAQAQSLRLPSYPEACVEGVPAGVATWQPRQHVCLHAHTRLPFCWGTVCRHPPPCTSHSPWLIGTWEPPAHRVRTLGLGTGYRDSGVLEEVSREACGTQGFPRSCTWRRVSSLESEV
In short: as §2

[9] = test system: Abcb1 (Pgp); experiment: Transporter protein expression by SRM/MRM LC-MS/MS, Abcb1; type: cell-based, mouse; conditions: 10 μM, 48 h, HCC cell crude membrane fraction
[10] = test system: Slc7a5 (Lat1); experiment: Transporter protein expression by SRM/MRM LC-MS/MS, Slc7a5; type: cell-based, mouse; conditions: 10 μM, 48 h, HCC cell crude membrane fraction
[11] = In vivo pharmacokinetics in mice, 10 mg/kg i.p.; set-up: species or system mouse
[12] = test system: Abcc2 (Mrp2); experiment: Transporter protein expression by SRM/MRM LC-MS/MS, Abcc2; type: cell-based, mouse; conditions: 10 μM, HCC cell crude membrane fraction
[13] = test system: Abcc4 (Mrp4); experiment: Transporter protein expression by SRM/MRM LC-MS/MS, Abcc4; type: cell-based, mouse; conditions: 10 μM, 48 h, HCC cell crude membrane fraction
[14] = target: GluN1/GluN2B (Rattus norvegicus, UniProt Q00960); experiment: Two-electrode voltage-clamp electrophysiology, Xenopus oocytes, GluN1/GluN2B; type: biochemical; conditions: 100 μM glycine and 3 μM Glu
GluN1/GluN2B, sequence (Q00960 27-1482, other chains not shown): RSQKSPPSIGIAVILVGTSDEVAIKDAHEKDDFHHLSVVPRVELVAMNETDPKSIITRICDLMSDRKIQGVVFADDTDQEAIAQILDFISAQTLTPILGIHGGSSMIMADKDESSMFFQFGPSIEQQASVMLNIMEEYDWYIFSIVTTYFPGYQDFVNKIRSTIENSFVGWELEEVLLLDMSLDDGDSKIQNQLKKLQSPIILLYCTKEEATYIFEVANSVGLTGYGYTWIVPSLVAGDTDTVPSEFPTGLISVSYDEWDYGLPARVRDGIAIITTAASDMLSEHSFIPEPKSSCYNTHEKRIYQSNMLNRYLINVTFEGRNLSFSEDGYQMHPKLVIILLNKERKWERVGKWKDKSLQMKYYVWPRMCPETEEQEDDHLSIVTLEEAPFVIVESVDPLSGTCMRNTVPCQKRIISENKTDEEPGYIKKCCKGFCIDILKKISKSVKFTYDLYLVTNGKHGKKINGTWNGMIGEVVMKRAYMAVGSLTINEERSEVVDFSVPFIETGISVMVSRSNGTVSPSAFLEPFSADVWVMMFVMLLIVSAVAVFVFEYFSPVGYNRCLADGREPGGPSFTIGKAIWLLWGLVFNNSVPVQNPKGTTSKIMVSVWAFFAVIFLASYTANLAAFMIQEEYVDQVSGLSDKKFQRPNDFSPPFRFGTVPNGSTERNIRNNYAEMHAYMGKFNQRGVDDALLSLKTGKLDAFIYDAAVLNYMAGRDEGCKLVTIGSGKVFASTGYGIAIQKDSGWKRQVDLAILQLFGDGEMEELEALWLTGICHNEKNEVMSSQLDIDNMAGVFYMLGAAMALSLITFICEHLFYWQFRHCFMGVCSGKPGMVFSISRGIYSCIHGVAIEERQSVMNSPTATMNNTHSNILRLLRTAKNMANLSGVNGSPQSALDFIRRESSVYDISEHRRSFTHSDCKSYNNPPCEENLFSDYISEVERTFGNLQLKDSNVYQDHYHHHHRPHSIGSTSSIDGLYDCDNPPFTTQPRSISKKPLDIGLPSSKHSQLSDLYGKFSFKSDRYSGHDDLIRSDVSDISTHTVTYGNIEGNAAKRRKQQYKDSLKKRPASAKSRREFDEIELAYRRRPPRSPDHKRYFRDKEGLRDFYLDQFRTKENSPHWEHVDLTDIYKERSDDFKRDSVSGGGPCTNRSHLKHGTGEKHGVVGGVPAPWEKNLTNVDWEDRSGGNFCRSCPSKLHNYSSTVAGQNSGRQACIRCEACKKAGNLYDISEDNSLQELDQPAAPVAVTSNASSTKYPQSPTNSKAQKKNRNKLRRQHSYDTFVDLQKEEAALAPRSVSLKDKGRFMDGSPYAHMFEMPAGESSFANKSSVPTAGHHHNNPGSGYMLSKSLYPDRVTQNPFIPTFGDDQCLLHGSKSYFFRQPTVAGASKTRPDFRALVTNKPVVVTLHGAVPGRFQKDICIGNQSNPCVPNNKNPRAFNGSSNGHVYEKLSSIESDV
In short: as §2

[15] = target: GluN1/GluN2D (Rattus norvegicus, UniProt Q62645); experiment: Two-electrode voltage-clamp electrophysiology, Xenopus oocytes, GluN1/GluN2D; type: biochemical; conditions: 100 μM glycine and 1 μM Glu
In short: as §2

[16] = test system: Slc2a1 (Glut1); experiment: Transporter protein expression by SRM/MRM LC-MS/MS, Slc2a1; type: cell-based, mouse; conditions: 10 μM, 48 h, HCC cell crude membrane fraction
[17] = test system: native NMDA receptors; experiment: Radioligand binding at native NMDA receptors; set-up: species or system rat; conditions: compared with 1l / 1n
[18] = test system: mouse HCC cells; experiment: Anti-proliferative activity in vitro; type: cell-based; conditions: 72 h
In short: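 Mouse Nras-driven p53−/− HCC cells in DMEM with 2 mM L-glutamine, 10% heat-inactivated FBS and penicillin/streptomycin. Cells seeded at 2×10^4/well on collagen-coated plates and used one day later. Test compound given at 0.1–200 μM, or at 1, 2.5, 5 and 10 μM with or without a 100 μM second test compound, for 72 h with daily medium change. Viability read by resazurin fluorescence (ex 560/em 590 nm). IC50 by nonlinear regression, mean ± SEM.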

## O=C(O)c1cccc([C@H]2CCN[C@@H]2C(=O)O)c1 [1a, (2S,3R)-3-(3-Carboxyphenyl)pyrrolidine-2-Carboxylic Acid]
[1]; mouse in situ brain perfusion
  BBB penetration: does not penetrate the BBB

## Cl.O=C(O)[C@H]1NCC[C@@H]1c1cccc(Cl)c1 [1d, (2S,3R)-2-Carboxy-3-(3-chlorophenyl)pyrrolidin-1-ium chloride]
[2]
  KA IC50: >100 µM
[3]
  IC50: > 100 µM

## Cl.O=C(O)[C@H]1NCC[C@@H]1c1cccc(C(F)(F)F)c1 [1e, (2S,3R)-2-Carboxy-3-(3-(trifluoromethyl)phenyl)pyrrolidin-1-ium chloride]
[2]
  KA IC50: >100 µM
[3]
  IC50: > 100 µM

## Cl.Cl.Nc1cccc([C@H]2CCN[C@@H]2C(=O)O)c1 [1f, (2S,3R)-3-(3-Aminophenyl)pyrrolidine-2-carboxylic acid dihydrochloride]
[2]
  KA IC50: >100 µM
[3]
  IC50: > 100 µM

## Cl.N#Cc1cccc([C@H]2CCN[C@@H]2C(=O)O)c1 [1g, (2S,3R)-3-(3-Cyanophenyl)pyrrolidine-2-carboxylic acid hydrochloride]
[2]
  KA IC50: >100 µM
[3]
  IC50: > 100 µM

## Cl.NC(=O)c1cccc([C@H]2CCN[C@@H]2C(=O)O)c1 [1h, (2S,3R)-3-(3-Carbamoylphenyl)-2-carboxypyrrolidin-1-ium chloride]
[2]
  KA IC50: >100 µM
[4]
  IC50 or Ki at the iGluRs: > 100 µM
[3]
  IC50: > 100 µM

## Cl.O=C(O)[C@H]1NCC[C@@H]1c1cccc(B(O)O)c1 [1i, (2S,3R)-3-(3-Boronophenyl)pyrrolidine-2-carboxylic acid hydrochloride]
[2]
  KA IC50: >100 µM
[4]
  IC50 or Ki at the iGluRs: > 100 µM
[3]
  IC50: > 100 µM

## O=C(O)[C@H]1NCC[C@@H]1c1ccc(O)c(O)c1 [1j, (2S,3R)-3-(3,4-Dihydroxyphenyl)pyrrolidine-2-carboxylic acid]
[2]
  KA IC50: >100 µM
[3]
  IC50: > 100 µM

## O=C(O)c1cc([C@H]2CCN[C@@H]2C(=O)O)ccc1F [1k, (2S,3R)-2-Carboxy-3-(3-carboxy-4-fluorophenyl)pyrrolidin-1-ium chloride]
[3]
  IC50: > 100 µM

## Cl.O=C(O)c1cc([C@H]2CCN[C@@H]2C(=O)O)ccc1Cl [1l, (2S,3R)-3-(3-Carboxy-4-chlorophenyl)pyrrolidine-2-carboxylic acid hydrochloride]
[5]
  Abcg2 (Bcrp) protein expression level: 1.24± 0.13 fmol/μg of total protein
[6]; compound at 25 and 41 μM
  inhibition of NMDA-induced intracellular Ca2+ transients: inhibit NMDA activation significantly
[2]
  KA IC50: >100 µM
[7]
  nH (Hillslope): 1.3
[8]
  nH (Hillslope): 1.0
[9]
  Abcb1 (Pgp) protein expression level: 0.39± 0.06 fmol/μg of total protein
[10]
  Slc7a5 (Lat1) protein expression level: 5.72± 1.61 fmol/μg of total protein
[11]; 10 mg/kg i.p.
  changes in the behavior of the mice after injection: no observable changes in the behavior
[11]; 30 min after 10 mg/kg i.p.
  brain concentration: 0.3 nmol/g
[11]; 60 min after 10 mg/kg i.p.
  brain concentration: 0.1 nmol/g
[1]; perfusion with 100 μM of the compound, detection limit of analytical method
  brain concentration following perfusion: < 5 pmol/g
[12]
  Abcc2 protein expression: below the lower limit of quantification
[13]
  Abcc4 (Mrp4) protein expression level: 0.27 ± 0.04 fmol/μg of total protein
[14]
  nH (Hillslope): 1.3
[15]
  nH (Hillslope): 1.3
[3]
  IC50: > 100 µM
[16]
  Slc2a1 (Glut1) protein expression level: 13.2± 0.53 fmol/μg of total protein

## Cc1ccc([C@H]2CCN[C@@H]2C(=O)O)cc1C(=O)O.Cl [1m, (2S,3R)-3-(3-Carboxy-4-methylphenyl)pyrrolidine-2-carboxylic acid hydrochloride]
[17]
  drop in binding affinity for native NMDA receptors: 30 fold
[2]
  KA IC50: >100 µM
[3]
  IC50: > 100 µM

## Cl.O=C(O)c1cc([C@H]2CCN[C@@H]2C(=O)O)ccc1Br [1n, (2S,3R)-3-(3-Carboxy-4-bromophenyl)pyrrolidine-2-carboxylic acid hydrochloride]
[2]
  KA IC50: >100 µM
[3]
  IC50: > 100 µM

## N[C@H](CCCP(=O)(O)O)C(=O)O [D-AP5, reference compound]
[6]; compound at 20 μM
  inhibition of NMDA-induced intracellular Ca2+ transients: inhibit NMDA activation significantly

## CNC(=O)c1cc(Oc2ccc(NC(=O)Nc3ccc(Cl)c(C(F)(F)F)c3)cc2)ccn1 [sorafenib]
[18]; read-out: IC50 on HCC cell viability
  IC50: 7.4 ± 1.7 µM
[18]; read-out: cell viability
  viability at 1 µM: 88 ± 3%
  viability at 2.5 µM: 82 ± 3%
  viability at 5 µM: 72 ± 1%
  viability at 10 µM: 31 ± 2%
